Measurements collected from several papers.
Compare with care: the assays were run in different laboratories.
Cell line: RAW264.7

Compound	assay	setting	endpoint	result
C[C@]12C=CC(=O)C=C1CC[C@@H]1[C@@H]2[C@@H](O)C[C@@]2(C)[C@H]1CC[C@]2(O)C(=O)CO	NO release, inhibitor, Griess	24 h, LPS-stimulated	IC50	0.2 µg/mL
CCOc1ccc(Nc2c3c(nc4ccccc24)CCC3)cc1	cell growth or viability, resazurin	72 h	IC50	38.4 µM
C=C1CC[C@@H]2[C@](C)(CO)[C@H](O)CC[C@@]2(C)[C@@H]1C/C=C1/C(=O)OC[C@H]1O	NO release, inhibitor, Griess	24 h, LPS-stimulated	IC50	48.6 µM
COc1ccc(C[C@H](N)C(=O)N[C@H]2[C@@H](O)[C@H](n3cnc4c(N(C)C)ncnc43)O[C@@H]2CO)cc1	cell growth or viability, resazurin	72 h	IC50	1.54 µM
[H]/N=C(/NC)NCCC[C@H](N)C(=O)O	NO release, inhibitor, Griess	250 µg/mL, 24 h, LPS-stimulated	inhibition	97.1%
COc1ccc2c(c1)c(CC(=O)O)c(C)n2C(=O)c1ccc(Cl)cc1	NO release, inhibitor, Griess	24 h, LPS-stimulated	IC50	26.5 µM
[H]/N=C(/NC)NCCC[C@H](N)C(=O)O	NO release, inhibitor, Griess	LPS-stimulated	IC50	21.8 µM
C[C@@H]1C[C@H]2[C@@H]3CCC4=CC(=O)C=C[C@]4(C)[C@@]3(F)[C@@H](O)C[C@]2(C)[C@@]1(O)C(=O)CO	NO release, inhibitor, Griess	LPS-stimulated	IC50	13.1 µM
